This sample holds only a part of the variants without activity.
B1: tRNA (parent)
chain: GUUCCGUUGGCGUAAUGGUAACGCGUCUCCCUCCUAAGGAGAAGACUGCGGGUUCGAGUCCCGUACGGAACG

Variants of: B1
Test: yeast fitness relative to wild type (ratio to wild type); higher = fitter; tRNA-Arg(CCU), competitive growth, 37 C, YPD
Method in brief: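 Variants of the tRNA-Arg(CCU) gene, chemically synthesised with a 3% per-site mutation rate at 69 sites, were placed at the native genomic locus in Saccharomyces cerevisiae. The pooled strains were competed in YPD at 37°C for 24 hours in six parallel replicates. Gene amplicons from the start population and from each end population were read by 100-nucleotide paired-end sequencing. Darwinian fitness relative to wild type came from changes in genotype frequencies; genotypes needed ≥ 100 starting reads, and estimates < 0.5 were set to 0.5.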

Row | Variant | yeast fitness
1 | C11A U28C C29U C34G A36G | ≤ 0.5
2 | C11G G12A C31G A69C | ≤ 0.5
3 | C11G C24U C62U G68C | ≤ 0.5
4 | C11A G39A C61U C62A | 0.624
5 | C11A G23C C49G | ≤ 0.5
6 | C11A G23U A36U | ≤ 0.5
7 | C11G C31A A42G A43G G68C | ≤ 0.5
8 | C11G C30U A37C C55G A65G | ≤ 0.5
9 | C11A G17C A21U | ≤ 0.5
10 | C11G G12A C27G | 0.669
11 | C11G A14G A20U C27G C29U C62U | ≤ 0.5
12 | C11A U13A A20G | 0.561
13 | C11G A15U C24G A40G C62U | ≤ 0.5
14 | C11A G38A U53A | 0.543
15 | C11G A65C C66G | ≤ 0.5
16 | C11G C33G A69U | ≤ 0.5
17 | C11G C31A G39A | ≤ 0.5
18 | C11A G25C C29U U54C A65C A70U | ≤ 0.5
19 | C11G C34U C66U | ≤ 0.5
20 | C11G C27U U47A G52C | ≤ 0.5
21 | C11G C29G C33U C46A C49G G68C | ≤ 0.5

Row | Variant | yeast fitness
22 | C11A U26G G44A G52A | 0.55
23 | C11A G18A A36G A42C C66U | 0.658
24 | C11G A15C C62G | ≤ 0.5
25 | C11A U47G U64C | 0.531
26 | C11G A15G U26A U32A G38A A40C G52A | ≤ 0.5
27 | C11G A14C G23C G41C C61A | ≤ 0.5
28 | C11G A14G G23A C46A G68U | ≤ 0.5
29 | C11G C31G A42U A65C | 0.602
30 | C11A G67A A70G | 0.562
31 | C11G A20U C29A C30U C46G | ≤ 0.5
32 | C11G C27U A36U A37U G41C A43C C49G C62G | 0.604
33 | C11G C29U U35C C66A | ≤ 0.5
34 | C11G A21U C24U C66U | 0.631
35 | C11A U19A C29A U32A G44U G58A | ≤ 0.5
36 | C11A G18A C46U | 0.61
37 | C11G C27U A36U G48C C49U | 0.717
38 | C11G A14C C55G A57U G67A | ≤ 0.5
39 | C11G A21G G50A U64A | ≤ 0.5
40 | C11A U13C G23C U32G C34A | ≤ 0.5
41 | C11A U32A A70U | ≤ 0.5
42 | C11G A15C C30U U53A C61G | ≤ 0.5

Row | Variant | yeast fitness
43 | C11G C30G C31G U32A C66U | 0.551
44 | C11G G17C A40G | ≤ 0.5
45 | C11G A21G A40G | ≤ 0.5
46 | C11A U19C C60U | ≤ 0.5
47 | C11A U19G A36G U54C C66U A69C | ≤ 0.5
48 | C11G A36C G38U G56A | ≤ 0.5
49 | C11G A36C C46U | ≤ 0.5
50 | C11G A36C A57C C66G | ≤ 0.5
51 | C11G C60G | 0.713
52 | C11G C31A C55U | ≤ 0.5
53 | C11G A15C A45C | ≤ 0.5
54 | C11G C30U C31A A40U C49A | ≤ 0.5
55 | C11G C24A C66G | ≤ 0.5
56 | C11G G12C U54A C60A A69C | 0.557
57 | C11G C27G G67A | ≤ 0.5
58 | C11G C34G G48A | ≤ 0.5
59 | C11G A14C A37C G44C C61G G63C | ≤ 0.5
60 | C11G C24G C27A U28C C33U A65U | ≤ 0.5
61 | C11G C34G A36G G48C | ≤ 0.5
62 | C11A G44C C46A U53A G63C | 0.866
63 | C11G A15U C22U U32C A42G | ≤ 0.5

Row | Variant | yeast fitness
64 | C11G A42G U54C A57C | ≤ 0.5
65 | C11G A42C U47A G63C A69C | ≤ 0.5
66 | C11A G39A C62A | ≤ 0.5
67 | C11G C30A A42C C61A | ≤ 0.5
68 | C11G C30U G67C | ≤ 0.5
69 | C11G A14U C34A A57G | 0.642
70 | C11A U19G | 0.669
71 | C11G A21G G51C | 0.872
72 | C11G C34U G41A | 0.544
73 | C11A G50C C61A A69G | ≤ 0.5
74 | C11A U13A | 0.603
75 | C11A U32A C33U | 0.548
76 | C11G A15U A21G G38C | 0.604
77 | C11G C22A C46G | ≤ 0.5
78 | C11G C27A A36G G38A A65C | ≤ 0.5
79 | C11G G12A C61G G68A | 0.556
80 | C11A G25C C34G C46A A70G | ≤ 0.5
81 | C11A U13C C49U U54C C61G C66U | 0.64
82 | C11A G18A C49A C62G | ≤ 0.5
83 | C11G G17C U35C C49U C66U | ≤ 0.5
